In ChEMBL document CHEMBL1158182, “Antifungal activity of chalcones: a mechanistic study using various yeast strains” (Eur J Med Chem, 2008):

Assays:
Format in all cases: functional
Saccharomyces cerevisiae [1] = test: Antifungal activity against haploid Saccharomyces cerevisiae 1S by agar dilution method
Outline: (§1)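 S. cerevisiae and K. lactis strains were tested by agar dilution on rich YPD agar at 30 °C. Compound stocks in 96% EtOH were added to the medium to give […]. Cells were suspended in water, serially diluted to 10^9–10^3 cells/ml, and plated with a metal replicator. MIC was read from growth.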

Saccharomyces cerevisiae [2] = test: Antifungal activity against haploid Saccharomyces cerevisiae 1169 by agar dilution method; outline: as §1
Saccharomyces cerevisiae [3] = test: Antifungal activity against haploid Saccharomyces cerevisiae 2180 by agar dilution method; outline: as §1
Saccharomyces cerevisiae [4] = test: Antifungal activity against diploid Saccharomyces cerevisiae 1a by agar dilution method; outline: as §1
Saccharomyces cerevisiae [5] = test: Antifungal activity against diploid Saccharomyces cerevisiae 29a by agar dilution method; outline: as §1
Saccharomyces cerevisiae [6] = test: Antifungal activity against haploid Saccharomyces cerevisiae Sigma 1278b by agar dilution method; outline: as §1
Saccharomyces cerevisiae [7] = test: Antifungal activity against haploid Saccharomyces cerevisiae FY4 by agar dilution method; outline: as §1
Saccharomyces cerevisiae [8] = test: Antifungal activity against haploid Saccharomyces cerevisiae 10560-6B by agar dilution method; outline: as §1
Saccharomyces cerevisiae [9] = test: Antifungal activity against haploid Saccharomyces cerevisiae YSH1170 by agar dilution method; outline: as §1
Saccharomyces cerevisiae [10] = test: Antifungal activity against haploid Saccharomyces cerevisiae YSH1171 by agar dilution method; outline: as §1
Ogataea angusta [11] = test: Antifungal activity against Hansenula polymorpha WT1 with ade1 ura3 genotype by agar dilution method
Outline: (§2)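 H. polymorpha strains were tested by agar dilution on rich YPD agar at 37 °C. Compound stocks in 96% EtOH were mixed into the medium to give […]. Cells were suspended in water, serially diluted to 10^9, 10^7, 10^5 and 10^3 cells/ml, and applied to the agar with a metal replicator. MIC was read from growth.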

Ogataea angusta [12] = test: Antifungal activity against Hansenula polymorpha WT2 with ade1 met6 genotype by agar dilution method; outline: as §2
Ogataea angusta [13] = test: Antifungal activity against Hansenula polymorpha CD1 with ade1 leu2 cds1 genotype by agar dilution method; outline: as §2
Ogataea angusta [14] = test: Antifungal activity against Hansenula polymorpha CD2 with ade1 leu2 cds2 genotype by agar dilution method; outline: as §2
Ogataea angusta [15] = test: Antifungal activity against Hansenula polymorpha CD3 with ade1 leu2 cds3 genotype by agar dilution method; outline: as §2
Ogataea angusta [16] = test: Antifungal activity against Hansenula polymorpha 2a with arg1 leu2 ura3 cys1 genotype by agar dilution method; outline: as §2
Ogataea angusta [17] = test: Antifungal activity against Hansenula polymorpha 2b with arg1 ade1 leu2 genotype by agar dilution method; outline: as §2
Ogataea angusta [18] = test: Antifungal activity against Hansenula polymorpha D22 with arg1/arg1 ade1/ADE1 leu2/leu2 URA3/ura3 CYS1/cys1 genotype by agar dilution method; outline: as §2
Ogataea angusta [19] = test: Antifungal activity against Hansenula polymorpha M2 with met2 genotype by agar dilution method; outline: as §2
Ogataea angusta [20] = test: Antifungal activity against Hansenula polymorpha MC1 with met2 cys1 genotype by agar dilution method; outline: as §2
Ogataea angusta [21] = test: Antifungal activity against Hansenula polymorpha AS1 with arg1 gsh2delta genotype by agar dilution method; outline: as §2
Ogataea angusta [22] = test: Antifungal activity against Hansenula polymorpha M4 with met4 genotype by agar dilution method; outline: as §2
Ogataea angusta [23] = test: Antifungal activity against Hansenula polymorpha AU05 with ade3 ura3 genotype by agar dilution method; outline: as §2
Ogataea angusta [24] = test: Antifungal activity against Hansenula polymorpha R3 with rgh3 genotype by agar dilution method; outline: as §2
Ogataea angusta [25] = test: Antifungal activity against Hansenula polymorpha CRD2 with leu2 CDR2 genotype by agar dilution method; outline: as §2
Kluyveromyces lactis [26] = test: Antifungal activity against Kluyveromyces lactis 2-18B with MATalpha metA1 ura3 leu2 genotype by agar dilution method; outline: as §1
Kluyveromyces lactis [27] = test: Antifungal activity against Kluyveromyces lactis 1-6A with MATalpha uraA lys arg genotype by agar dilution method; outline: as §1
Kluyveromyces lactis [28] = test: Antifungal activity against Kluyveromyces lactis 2-19B with MATalpha ura lys arg genotype by agar dilution method; outline: as §1

Measured: MIC

O=C(/C=C/c1ccc(O)cc1)c1ccccc1 [4-HYDROXYCHALCONE]
> 40 µg/mL: all assays above

COc1cccc(/C=C/C(=O)c2ccc(Cl)cc2)c1O
> 40 µg/mL: all assays above

COc1cccc(/C=C/C(=O)c2ccc(Cl)cc2)c1
> 40 µg/mL: all assays above

COc1cc(/C=C/C(=O)c2ccc(Cl)cc2)ccc1O
> 40 µg/mL: all assays above

COc1ccc(/C=C/C(=O)c2ccc(Cl)cc2)cc1O
> 40 µg/mL: all assays above

O=C(/C=C/c1ccc(O)c(O)c1)c1ccccc1
> 40 µg/mL: all assays above

CC(=O)Nc1ccc(/C=C/C(=O)c2ccc(Cl)cc2)cc1
> 40 µg/mL: all assays above
